In ChEMBL document CHEMBL4364248, “Discovery of 1,2,4-oxadiazole-Containing hydroxamic acid derivatives as histone deacetylase inhibitors potential application in cancer therapy” (Eur J Med Chem, 2019):
pIC50: −log10 of the molar value. Active and inactive are the calls of the source. The calls are words filed in the database; no cut-off is given here.

Legend:
[1] = Toxicity in NOD/SCID mouse xenografted with human Daudi cells assessed as abnormal behavior at 20 mg/kg, po treated on day 1,3 and 5 per week and measured for every 2 days; format: organism-based; conditions: in vivo, 48 h
Outline: (§1)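 Female NOD/SCID mice (5–6 weeks) bearing s.c. Daudi xenografts, six per group. Dosing was 10 mg/kg i.v. or 20 mg/kg p.o. in 8% HP-β-CD on days 1, 3 and 5 weekly. Behaviour was observed, and organ tissues were collected at sacrifice for H&E staining.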

[2] = Cmax in Sprague-Dawley rat at 5 mg/kg, iv measured upto 24 hrs by LC-MS/MS analysis; format: ADME, organism-based; parameters: dose 5 mg/kg, route intravenous; conditions: in vivo
Outline: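 SD rats (200-250 g), six per time point, given 5 mg/kg as a tail-vein bolus or orally. Blood was taken by cardiac puncture before dosing and at 5, 15, 30, 45 min and 1, 2, 4, 6, 8, 10, 12 and 24 h. Plasma was spun at 4000 g for 15 min at 4 °C and stored at -80 °C. Analysis was LC-MS/MS with multiple-reaction monitoring, followed by noncompartmental analysis.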

Daudi [3] = assay: Antitumour activity against human Daudi cells xenografted in NOD/SCID mouse assessed as increase in acetylated H4 expression at 10 mg/kg, iv treated on day 1,3 and 5 per week by immunohistochemical analysis; format: functional, organism-based
Outline: (§2)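 Daudi s.c. xenografts in female NOD/SCID mice (5–6 weeks) were randomized six per group at 100–200 mm3. Dosing was 10 mg/kg i.v. or 20 mg/kg p.o. in 8% HP-β-CD on days 1, 3 and 5 weekly. Tumors were collected at study end for immunohistochemistry, with comparison to the control group.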

[4] = Toxicity in NOD/SCID mouse xenografted with human Daudi cells assessed as organ damage at 10 mg/kg, iv treated on day 1,3 and 5 per week and measured for every 2 days by H and E staining based assay; format: organism-based; conditions: in vivo, 48 h; outline: as §1
JeKo-1 [5] = assay: Cell cycle arrest in human JeKo1 cells assessed as accumulation at G2/M phase at 100 nM after 24 hrs by propidium iodide staining based flow cytometric analysis (reference value: 10.71 %); format: functional
Daudi [6] = assay: Antitumour activity against human Daudi cells xenografted in NOD/SCID mouse assessed as DNA damage at 20 mg/kg, po treated on day 1,3 and 5 per week; format: functional, organism-based; outline: as §2
Daudi [7] = assay: Antitumour activity against human Daudi cells xenografted in NOD/SCID mouse assessed as DNA damage at 10 mg/kg, iv treated on day 1,3 and 5 per week; format: functional, organism-based; outline: as §2
JeKo-1 [8] = assay: Induction of apoptosis in human JeKo1 cells assessed as early apoptotic cells at 1000 nM after 48 hrs by annexin V-FITC/propidium iodide staining-based flow cytometric method (reference value: 3.34 %); format: functional
Outline: (§3)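 Jeko-1 cells were grown in RPMI-1640 with 10% FBS at 37 °C under 5% CO2. They were exposed to 0, 10, 100 or 1000 nM for 48 h, then apoptosis induction was analysed.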

Histone deacetylase 5 = Histone deacetylase 5 (Homo sapiens, UniProt Q9UQL6); assay: Inhibition of recombinant full length N-terminal GST-tagged human HDAC5 expressed in baculovirus infected Sf9 cells using Ac-peptide-AMC as substrate after 1 hr by fluorescence assay
Histone deacetylase 5, sequence (Q9UQL6 whole entry): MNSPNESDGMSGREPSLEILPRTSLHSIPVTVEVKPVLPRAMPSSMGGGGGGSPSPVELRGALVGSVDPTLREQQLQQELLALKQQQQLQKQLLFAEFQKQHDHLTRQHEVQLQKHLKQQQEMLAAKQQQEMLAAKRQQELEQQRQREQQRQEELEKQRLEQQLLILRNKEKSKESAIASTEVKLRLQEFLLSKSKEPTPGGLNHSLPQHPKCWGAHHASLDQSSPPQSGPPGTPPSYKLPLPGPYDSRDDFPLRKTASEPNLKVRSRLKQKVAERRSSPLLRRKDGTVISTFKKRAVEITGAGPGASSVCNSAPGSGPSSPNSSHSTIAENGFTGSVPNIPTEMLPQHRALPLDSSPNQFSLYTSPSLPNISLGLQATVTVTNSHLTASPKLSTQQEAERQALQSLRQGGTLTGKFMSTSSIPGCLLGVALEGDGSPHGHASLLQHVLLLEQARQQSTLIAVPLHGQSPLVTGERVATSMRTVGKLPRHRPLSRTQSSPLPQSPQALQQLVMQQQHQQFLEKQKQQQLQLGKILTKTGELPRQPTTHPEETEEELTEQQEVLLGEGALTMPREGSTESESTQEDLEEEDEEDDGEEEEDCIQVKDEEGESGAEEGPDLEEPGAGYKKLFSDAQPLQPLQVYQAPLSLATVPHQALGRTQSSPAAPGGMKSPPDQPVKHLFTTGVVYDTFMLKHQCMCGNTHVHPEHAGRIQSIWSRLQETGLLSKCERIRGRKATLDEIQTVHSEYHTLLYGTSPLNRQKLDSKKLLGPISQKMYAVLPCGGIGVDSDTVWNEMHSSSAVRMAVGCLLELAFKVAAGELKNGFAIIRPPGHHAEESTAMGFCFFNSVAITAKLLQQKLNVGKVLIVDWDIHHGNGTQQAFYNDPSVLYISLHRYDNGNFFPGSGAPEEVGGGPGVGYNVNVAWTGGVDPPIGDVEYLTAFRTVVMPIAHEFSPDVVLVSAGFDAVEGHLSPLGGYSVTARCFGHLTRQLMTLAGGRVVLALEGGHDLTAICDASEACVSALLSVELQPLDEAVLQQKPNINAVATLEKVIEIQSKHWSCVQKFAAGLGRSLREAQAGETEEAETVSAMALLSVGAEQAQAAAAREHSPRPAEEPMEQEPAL

A2780S = assay: Antiproliferative activity against human A2780S cells after 72 hrs by MTT assay; format: functional, cell-based
Daudi [9] = assay: Antitumour activity against human Daudi cells xenografted in NOD/SCID mouse assessed as reduction in tumour growth at 10 mg/kg, iv treated on day 1,3 and 5 per week and measured for every 2 days; format: functional; conditions: read-out: TGI
Outline: (§4)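 Daudi cells (107 in 100 µL serum-free RPMI 1640) were injected s.c. into the right flank of 5–6 week female NOD/SCID mice. At 100–200 mm3, mice were randomized six per group. Dosing was 10 mg/kg i.v. or 20 mg/kg p.o. in 8% HP-β-CD on days 1, 3 and 5 each week. Tumors were measured by caliper every 2 days, with TV = length × width² × 0.5.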

Daudi [10] = assay: Antitumour activity against human Daudi cells xenografted in NOD/SCID mouse assessed as increase in acetylated H4 expression at 20 mg/kg, po treated on day 1,3 and 5 per week by immunohistochemical analysis; format: functional, organism-based; outline: as §2
JeKo-1 [11] = assay: Cell cycle arrest in human JeKo1 cells assessed as accumulation at G2/M phase at 10 nM after 24 hrs by propidium iodide staining based flow cytometric analysis (reference value: 10.71 %); format: functional
JeKo-1 [12] = assay: Induction of cell cycle arrest in human JeKo1 cells assessed as accumulation at G1 phase after 24 hrs by propidium iodide staining-based flow cytometric method; format: functional
JeKo-1 [13] = assay: Cell cycle arrest in human JeKo1 cells assessed as accumulation at G1 phase at 100 nM after 24 hrs by propidium iodide staining based flow cytometric analysis (reference value: 63.16 %); format: functional
JeKo-1 [14] = assay: Induction of apoptosis in human JeKo1 cells assessed as early apoptotic cells at 10 nM after 48 hrs by annexin V-FITC/propidium iodide staining-based flow cytometric method (reference value: 3.34 %); format: functional; outline: as §3
JeKo-1 [15] = assay: Cell cycle arrest in human JeKo1 cells assessed as accumulation at G1 phase at 10 nM after 24 hrs by propidium iodide staining based flow cytometric analysis (reference value: 63.16 %); format: functional
Histone deacetylase 9 = Histone deacetylase 9 (Homo sapiens, UniProt Q9UKV0); assay: Inhibition of recombinant C-terminal His-tagged human HDAC9 (604 to 1066 residues) expressed in baculovirus infected Sf9 cells using Ac-peptide-AMC as substrate after 1 hr by fluorescence assay
Histone deacetylase 9, sequence (Q9UKV0 whole entry, the tested form may be a part): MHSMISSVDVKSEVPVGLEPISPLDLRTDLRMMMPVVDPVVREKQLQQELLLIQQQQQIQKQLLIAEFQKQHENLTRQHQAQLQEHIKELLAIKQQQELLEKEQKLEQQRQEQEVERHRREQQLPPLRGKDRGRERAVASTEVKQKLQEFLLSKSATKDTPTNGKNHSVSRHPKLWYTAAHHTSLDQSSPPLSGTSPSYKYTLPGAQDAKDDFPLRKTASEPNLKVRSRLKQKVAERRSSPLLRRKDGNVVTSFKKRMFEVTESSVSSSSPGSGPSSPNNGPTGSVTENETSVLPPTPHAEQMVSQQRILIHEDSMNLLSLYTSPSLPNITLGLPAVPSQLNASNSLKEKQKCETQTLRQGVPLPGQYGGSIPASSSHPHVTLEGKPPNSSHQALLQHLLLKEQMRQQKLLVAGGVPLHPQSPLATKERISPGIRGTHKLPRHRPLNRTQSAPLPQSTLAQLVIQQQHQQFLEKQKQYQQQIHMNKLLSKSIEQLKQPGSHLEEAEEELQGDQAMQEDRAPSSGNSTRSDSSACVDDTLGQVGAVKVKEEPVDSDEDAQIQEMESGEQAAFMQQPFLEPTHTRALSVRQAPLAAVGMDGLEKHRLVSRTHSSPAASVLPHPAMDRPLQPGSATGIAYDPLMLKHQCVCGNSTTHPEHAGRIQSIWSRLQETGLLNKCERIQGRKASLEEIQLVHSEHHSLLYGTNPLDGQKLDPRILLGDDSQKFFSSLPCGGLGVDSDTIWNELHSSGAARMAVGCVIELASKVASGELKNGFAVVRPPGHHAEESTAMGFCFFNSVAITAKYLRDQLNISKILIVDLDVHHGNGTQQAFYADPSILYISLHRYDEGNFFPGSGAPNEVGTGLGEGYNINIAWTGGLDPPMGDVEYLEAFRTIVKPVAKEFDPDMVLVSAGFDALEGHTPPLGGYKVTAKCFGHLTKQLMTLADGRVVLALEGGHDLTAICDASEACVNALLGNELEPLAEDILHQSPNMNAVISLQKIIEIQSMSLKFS

Daudi [16] = assay: Antitumour activity against human Daudi cells xenografted in NOD/SCID mouse assessed as reduction in tumour growth at 20 mg/kg, po treated on day 1,3 and 5 per week and measured for every 2 days; format: functional; conditions: read-out: TGI; outline: as §4

- Cmax [2]: 955 ng/mL
- pIC50 (Histone deacetylase 5): 6.27
- pIC50 (A2780S): 7.40
- pIC50 (Histone deacetylase 9): 6.36
Structure (SMILES): Cc1ccc(CN2CCC(c3noc(CN(C)c4ncc(C(=O)NO)cn4)n3)CC2)cc1
- Activity [1]: Non-Toxic
- Activity (Daudi [3]): Active
- Activity [4]: Non-Toxic
- Activity (JeKo-1 [5]): 10.77%
- Activity (Daudi [6]): Active
- Activity (Daudi [7]): Active
- Activity (JeKo-1 [8]): 42.7%
- inhibition in vivo at 10 mg/kg (Daudi [9]): 46.1%
- Activity (Daudi [10]): Active
- Activity (JeKo-1 [11]): 9.1%
- Activity (JeKo-1 [12]): Dose-dependent effect
- Activity (JeKo-1 [13]): 80.74%
- Activity (JeKo-1 [14]): 5.57%
- Activity (JeKo-1 [15]): 66.88%
- inhibition in vivo at 20 mg/kg (Daudi [16]): 53.8%
